For test [1], the target named is T1, Protein kinase C (PKC) (Homo sapiens) (UniProt O94806+P41743+P17252+P05129+Q05655+P05771+Q05513+Q02156+P24723+Q15139+Q04759). Description: Induction of apoptosis in CCL19-induced human CD4+ T-cells infected with latent HIV-1 assessed as caspase-3 activation at 100 nM incubated for 48 hrs in presence of 2 uM ionomycin by incubated for 48 hrs by FACS. Particulars: CD4+ T cell, filed as activator. Type of test: cell-based. The essentials: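 Latency model: healthy-donor CD4+ T-cells given 100 nM CCL19 for 2 days, infected with HIV-1 NL4-3, kept 5 days in IL-2. Stimulated 2 days with 1 µM drug or 100 nM PMA plus 2 µM ionomycin. Cells fixed and permeabilized, co-stained with anti-p24 and anti-active caspase-3 mAbs; active caspase-3 read by flow cytometry separately in p24+ and p24− cells. Two donors.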
In general terms: In flow cytometry, cells or beads pass a laser one at a time.

The test system of test [2] is U1. Description: Induction of apoptosis in human U1 cells at 1 uM incubated for 48 hrs after pre-incubated for 2 hrs with 20 uM caspase inhibitor Q-VD-Oph by propidium iodide/annexin-V staining based flow cytometry. Format: functional, cell-based. The method in brief:
(§1)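 ACH-2 or U1 cells pretreated 2 h with 20 µM pan-caspase inhibitor Q-VD-Oph, then exposed to 1 µM compound for 48 h. Annexin-V/PI staining by flow cytometry; apoptotic proportions compared with and without Q-VD-Oph. Mean ± S.D.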

The next test has as its system U-937. Kind of test: Induction of apoptosis in human U-937 cells assessed as caspase-3 activation at 10 nM incubated for 24 hrs by flow cytometry. Format: functional. The method in brief:
(§2)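 Cells fixed in 1% paraformaldehyde, permeabilized, stained 30 min on ice with anti-active caspase-3 mAb, and analysed by flow cytometry. Three independent experiments.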

Test [3] concerns ACH-2 cell line. Description: Induction of apoptosis in human ACH-2 cells at 1 uM incubated for 48 hrs after pre-incubated for 2 hrs with 20 uM caspase inhibitor Q-VD-Oph by propidium iodide/annexin-V staining based flow cytometry. Type of test: functional, cell-based. The method in brief:
as §1

Test [4] has as its system J-Lat 6.3. Description: Induction of apoptosis in human J-Lat 6.3 cells assessed as caspase-3 activation at 10 nM incubated for 24 hrs by flow cytometry. Type of test: functional. The essentials: as §2
The test system of test [5] is ACH-2 cell line. Description: Induction of apoptosis in human ACH-2 cells at 1 uM incubated for 48 hrs by propidium iodide/annexin-V staining based flow cytometry (reference value: 3.16%). Type of test: functional.
The test system of test [6] is U1. Kind of test: Induction of apoptosis in human U1 cells assessed as caspase-3 activation at 10 nM incubated for 24 hrs by flow cytometry (reference value: 1.86%). Format: functional. The method in brief:
as §2

For another test, the system named is Jurkat. Description: Induction of apoptosis in human Jurkat cells assessed as caspase-3 activation at 10 nM incubated for 24 hrs by flow cytometry. Type of test: functional. The essentials: as §2
Another test has as its system J-Lat 6.3 (Homo sapiens). Description: Induction of apoptosis in human J-Lat 6.3 cells at 1 uM incubated for 48 hrs after pre-incubated for 2 hrs with 20 uM caspase inhibitor Q-VD-Oph by propidium iodide/annexin-V staining based flow cytometry.
The test system of test [7] is U1. Description: Induction of apoptosis in human U1 cells at 1 uM incubated for 48 hrs by propidium iodide/annexin-V staining based flow cytometry (reference value: 3.16%). Format: functional.
In test [8] the test system is J-Lat 6.3. Kind of test: Induction of apoptosis in human J-Lat 6.3 cells assessed as caspase-3 activation at 10 nM incubated for 24 hrs by flow cytometry (reference value: 2.43%). Type of test: functional. The essentials: as §2
The subject of test [9] is J-Lat 6.3. Description: Induction of apoptosis in human J-Lat 6.3 cells at 1 uM incubated for 48 hrs by propidium iodide/annexin-V staining based flow cytometry (reference value: 3.16%). Format: functional.
In test [10] the test system is ACH-2 cell line. Kind of test: Induction of apoptosis in human ACH-2 cells assessed as cleaved-PARP level at 10 nM incubated for 24 hrs by flow cytometry (reference value: 1.64%). Type of test: functional. The essentials: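 Cells fixed, permeabilized, stained on ice with anti-cleaved PARP (Asp-214) mAb; % cleaved-PARP cells by flow cytometry. Means ± S.D. of three independent experiments.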

Test [11] can be described thus: Induction of apoptosis in human CEM A3.01 cells assessed as caspase-3 activation at 10 nM incubated for 24 hrs by flow cytometry. Type of test: functional. The method in brief: as §2
Test [12] relates to ACH-2 cell line. Description: Induction of apoptosis in human ACH-2 cells assessed as caspase-3 activation at 10 nM incubated for 24 hrs by flow cytometry. Type of test: functional. The method in brief: as §2
The subject of test [13] is U1. Kind of test: Induction of apoptosis in human U1 cells assessed as caspase-3 activation at 10 nM incubated for 24 hrs by flow cytometry. Type of test: functional. The essentials:
as §2

Test [14] concerns the target T1, Protein kinase C (PKC) (Homo sapiens). Description: Activation of PKC in CCL19-induced human CD4+ T-cells infected with latent HIV-1 assessed as reversal of HIV-1 latency by measuring increase in p24 antigen level at 100 nM incubated for 48 hrs in presence of 2 uM ionomycin by chemiluminescent enzyme immunoassay. Format: cell-based. Particulars: CD4+ T cell, filed as activator.

Test [15] has the same target. Kind of test: Activation of PKC in CCL19-induced human CD4+ T-cells infected with latent HIV-1 assessed as reversal of HIV-1 latency by measuring increase in p24 antigen level at 2 uM incubated for 48 hrs in presence of 100 nM PMA by chemiluminescent enzyme immunoassay. Type of test: cell-based. As to conditions: CD4+ T cell, filed as activator.

Calls of active or inactive are those of the source. The rule behind the calls is not given here.

Regarding `CCCCCCCCCCCCCC(=O)O[C@@H]1[C@@H](C)[C@@]2(O)[C@@H](C=C(CO)C[C@]3(O)C(=O)C(C)=C[C@@H]23)[C@@H]2C(C)(C)[C@]12OC(C)=O` [PHORBOL MYRISTATE ACETATE], the outcome in [1] and in [14] was Active. The outcome in the test with U1 [2], in the test with ACH-2 cell line [3] and in the test on J-Lat 6.3 (Homo sapiens) was inactive. The Activity is given as 1.02% with U-937; 12.9% with J-Lat 6.3 [4]; 40.3% in the test on ACH-2 cell line [5]; 8.06% in the test on U1 [6]; 2.03% in the test on Jurkat; 28.7% in the test with U1 [7]. For the same molecule, the Activity worked out at 19.9% with J-Lat 6.3 [8]; 15.2% with J-Lat 6.3 [9]; 21.7% in the test on ACH-2 cell line [10]; 2.39% in [11]; 27% with ACH-2 cell line [12]; 33.6% in the test on U1 [13].
With `C[C@H](CCC(=O)O)C[C@H](C)C[C@H](C)C(=O)/C=C(\O)[C@H](C)C[C@H](C)C/C=C/[C@@H](C)[C@@H](O)[C@@H](C)[C@@H](O)C[C@@H]1CC[C@@](C)([C@H]2CC[C@@](C)([C@@H](C)O)O2)O1`, the result in test [15] was Active.
